This is an account of results in ChEMBL document CHEMBL2440006, “Mastering tricyclic ring systems for desirable functional cannabinoid activity” (Eur J Med Chem, 2013).

Each structure is given as a SMILES string. pEC50, pKi: −log10 of the molar value. Calls of active or inactive are those of the source.

The target of assay [1] is T1, Cannabinoid receptor 2 (Homo sapiens, UniProt P34972). The assay can be described thus: Induction of human CB2 receptor internalization expressed in HEK293 cells at 10 uM relative to CP55940. Type of assay: cell-based. In short, it runs like this:
(§1)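 Cells stably expressing human CB1 or human CB2 receptors, exposed to test compound alone. […] Mean of two determinations.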

The target in assay [2] is Cannabinoid receptor 1 (Homo sapiens) (UniProt P21554). Briefly: Agonist activity at human recombinant CB1 receptor expressed in CHO cells after 1 hr by [35S]GTPgammaS binding assay relative to CP55940. In kind it is functional, cell-based. In short, it runs like this:
(§2)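 Membranes from CHO cells expressing hCB1 or hCB2, preincubated at least 15 min on ice with 30 μM GDP solution. GTP-γ-[35S] with WGA-PVT SPA beads. Eight concentrations, 0.001–10 μM, in duplicate. Incubated 1 h at room temperature, centrifuged, then a further 1 h before counting. […] Mean of two determinations.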
(GTPγS resists hydrolysis and so accumulates on activated G proteins.)

Assay [3] shares this target. Briefly: Induction of human CB1 receptor internalization expressed in HEK293 cells at 10 uM relative to CP55940. In kind it is cell-based. In short, it runs like this:
as §1

Assay [4] is described as follows: Selectivity ratio of Ki for rat CB1 receptor to Ki for human CB2 receptor.
In another assay the target is Cannabinoid receptor 1 (Rattus norvegicus, UniProt P20272). The assay can be described thus: Displacement of [3H]-CP55940 from CB1 receptor in rat brain homogenate after 1.5 hrs by microbeta liquid scintillation counting analysis. The settings on record: read-out: Ki. Type of assay: tissue-based. In short, it runs like this: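 Membranes from rat brain homogenate (CB1) or HEK293 cells expressing human CB2. […] GF/B filtration, then scintillation counting. […] IC50 by three-parameter logistic fit, Ki by Cheng-Prusoff. Three experiments in triplicate.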

Assay [5] concerns the target T1, Cannabinoid receptor 2. The assay can be described thus: Displacement of [3H]-CP55940 from human CB2 receptor expressed in HEK293 cells after 1.5 hrs by microbeta liquid scintillation counting analysis. The settings on record: read-out: Ki. Type of assay: cell-based. In short, it runs like this: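 Membranes from rat brain homogenate (CB1) or HEK293 cells expressing human CB2. GF/B filtration, then scintillation counting. IC50 by three-parameter logistic fit, Ki by Cheng-Prusoff. Three experiments in triplicate.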

For assay [6], the target named is T1, Cannabinoid receptor 2. The assay can be described thus: Partial agonist activity at human recombinant CB2 receptor expressed in CHO cells after 1 hr by [35S]GTPgammaS binding assay relative to CP55940. Type of assay: functional, cell-based. In short, it runs like this: as §2
For assay [7], the target named is T1, Cannabinoid receptor 2. The assay can be described thus: Agonist activity at human recombinant CB2 receptor expressed in CHO cells after 1 hr by [35S]GTPgammaS binding assay relative to CP55940. In kind it is functional, cell-based. In short, it runs like this:
as §2

Assay [8] concerns the target T1, Cannabinoid receptor 2. The assay can be described thus: Agonist activity at human recombinant CB2 receptor expressed in CHO cells after 1 hr by [35S]GTPgammaS binding assay. Type of assay: functional, cell-based.
For a further assay, the system named is Rattus norvegicus. Briefly: Antiallodynic activity in ip dosed Sprague-Dawley rat spinal nerve ligation model of neuropathic pain assessed as reduction of tactile allodynia. Type of assay: functional, organism-based. In short, it runs like this: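 Male Sprague Dawley rats, 120–150 g. Left L5/L6 spinal nerves ligated under isoflurane; tested three weeks later. Single i.p. bolus, 5–20 mg/kg, in 30% hydroxypropyl-β-cyclodextrin in PBS, prepared within 1 h before injection. Paw withdrawal threshold by von Frey filaments, 50% threshold by up-down method. Seven rats per group. Repeated-measures ANOVA with Dunnett's test vs time 0.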

Assay [9] deals with T1, Cannabinoid receptor 2. The assay can be described thus: Antagonist activity at human recombinant […] receptor expressed in CHO cells at 1 uM after 1 hr by [35S]GTPgammaS binding assay. Type of assay: functional, cell-based.
Assay [10] concerns the target T1, Cannabinoid receptor 2. The assay can be described thus: Agonist activity at human recombinant […] receptor expressed in CHO cells at 1 uM after 1 hr by [35S]GTPgammaS binding assay. In kind it is functional, cell-based.
Assay [11] has as its target T1, Cannabinoid receptor 2. The assay can be described thus: Inverse agonist activity at human recombinant CB2 receptor expressed in CHO cells after 1 hr by [35S]GTPgammaS binding assay relative to CP55940. Type of assay: functional, cell-based. In short, it runs like this: as §2
For assay [12], the target named is T1, Cannabinoid receptor 2. Briefly: Reduction of CP55940-induced human CB2 receptor internalization expressed in HEK293 cells at 3 uM relative to control. Also on record: scale not given: the % may be the effect or the level left. In kind it is cell-based.
In assay [13] the target is Cannabinoid receptor 1 (Homo sapiens) (UniProt P21554). The assay can be described thus: Partial agonist activity at human recombinant CB1 receptor expressed in CHO cells after 1 hr by [35S]GTPgammaS binding assay relative to CP55940. Type of assay: functional, cell-based. In short, it runs like this: as §2
Chain of Cannabinoid receptor 1 (Homo sapiens) (P21554 whole entry): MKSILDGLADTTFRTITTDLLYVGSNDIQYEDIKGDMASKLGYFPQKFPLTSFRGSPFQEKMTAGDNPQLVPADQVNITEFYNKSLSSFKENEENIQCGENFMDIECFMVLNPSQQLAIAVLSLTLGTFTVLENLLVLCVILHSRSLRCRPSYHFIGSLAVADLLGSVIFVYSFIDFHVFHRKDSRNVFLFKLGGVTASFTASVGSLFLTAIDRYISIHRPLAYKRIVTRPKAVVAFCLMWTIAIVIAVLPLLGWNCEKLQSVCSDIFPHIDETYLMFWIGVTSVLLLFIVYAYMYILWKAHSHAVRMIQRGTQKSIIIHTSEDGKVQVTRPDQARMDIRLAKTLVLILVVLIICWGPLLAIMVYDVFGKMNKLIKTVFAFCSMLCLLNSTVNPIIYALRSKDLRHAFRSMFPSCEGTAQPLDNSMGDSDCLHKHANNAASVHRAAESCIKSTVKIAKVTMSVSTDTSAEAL

Chain of Cannabinoid receptor 1 (P20272 whole entry): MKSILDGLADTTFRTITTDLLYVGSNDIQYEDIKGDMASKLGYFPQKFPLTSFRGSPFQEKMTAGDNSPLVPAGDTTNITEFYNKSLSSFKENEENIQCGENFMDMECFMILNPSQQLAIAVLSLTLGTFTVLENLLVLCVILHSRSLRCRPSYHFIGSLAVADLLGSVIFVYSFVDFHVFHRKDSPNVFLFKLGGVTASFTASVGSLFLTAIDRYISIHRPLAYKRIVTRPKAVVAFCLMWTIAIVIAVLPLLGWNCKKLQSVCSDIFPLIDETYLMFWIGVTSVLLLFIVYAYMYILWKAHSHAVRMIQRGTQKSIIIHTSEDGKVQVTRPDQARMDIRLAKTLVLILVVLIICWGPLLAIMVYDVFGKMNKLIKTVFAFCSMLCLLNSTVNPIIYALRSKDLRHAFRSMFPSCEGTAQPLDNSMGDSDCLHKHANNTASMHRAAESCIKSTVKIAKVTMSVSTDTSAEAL
T1 sequence (P34972 whole entry): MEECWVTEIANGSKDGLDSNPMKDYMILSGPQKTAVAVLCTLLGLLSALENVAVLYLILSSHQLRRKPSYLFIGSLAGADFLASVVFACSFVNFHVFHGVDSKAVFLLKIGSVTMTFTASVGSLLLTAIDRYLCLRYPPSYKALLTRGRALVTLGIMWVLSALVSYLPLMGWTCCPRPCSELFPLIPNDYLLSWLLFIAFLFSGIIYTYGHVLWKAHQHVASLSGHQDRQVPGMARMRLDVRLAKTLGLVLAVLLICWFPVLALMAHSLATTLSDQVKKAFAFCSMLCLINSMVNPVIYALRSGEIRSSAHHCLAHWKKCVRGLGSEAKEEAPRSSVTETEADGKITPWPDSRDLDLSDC

As for `CCCCCn1c2ccccc2c2cc(C(=O)N3CCCCC3)ccc21`, the values for the Activity (at Cannabinoid receptor 2 [1]; in assay [3]) were 118% and 140%, respectively. Moreover, the Emax in assay [2] turned out to be 73.6%; on Cannabinoid receptor 2 [6] it was 30.8%. Further, the Ratio Ki in [4] was 1.05. Further, the pKi at Cannabinoid receptor 1 is 7.11; on Cannabinoid receptor 2 [5] it was 7.14.

In the case of `CS(=O)(=O)NCCCn1c2ccccc2c2cc(C(=O)N3CCCCC3)ccc21`, the Activity is 116% on Cannabinoid receptor 2 [1], 54.1% in assay [3] and “Dose-dependent effect” in the assay with Rattus norvegicus. For the same compound, the Emax on Cannabinoid receptor 2 [7] stood at 59.6%. The pEC50 at Cannabinoid receptor 2 [8] was 8.14. Besides, the Ratio Ki in assay [4] was found to be 23.7. Further, the result on Cannabinoid receptor 2 [9] and on Cannabinoid receptor 2 [10] was inactive. Besides, the pKi at Cannabinoid receptor 1 is 5.83; on Cannabinoid receptor 2 [5], 7.21.

Consider `CCCCCn1c2ccc(C(=O)N3CCCCC3)cc2c2ccc(OC)cc21`, for which the values for the Emax (at Cannabinoid receptor 2 [11]; in assay [13]) were -76.4% and 30.4%, respectively. Also, the Activity at Cannabinoid receptor 2 [1] is -1.1%; in assay [3], 33.4%. The outcome at Cannabinoid receptor 2 [12] was Active. Besides, in assay [4], the Ratio Ki turned out to be 1.71.

With `CCCCCn1c2ccccc2c2cc(C(=O)NCC(C)(C)C)ncc21`, the figures for the Activity (at Cannabinoid receptor 2 [1]; on Cannabinoid receptor 2 [12]; in assay [3]) were 0.1%, over 50% and 34.7%, respectively. Besides, in [4], the Ratio Ki is 1.65. Besides, the pKi at Cannabinoid receptor 1 was 7.36; at Cannabinoid receptor 2 [5], 7.58.

Regarding `CCCCCn1c2ccccc2c2cc(C(=O)c3ccccc3)ccc21`, the Activity is 39.3% at Cannabinoid receptor 2 [1], over 50% on Cannabinoid receptor 2 [12] and 77% in assay [3]. For the same compound, the Ratio Ki in [4] turned out to be 2.88. For the same compound, the pKi on Cannabinoid receptor 1 was 6.54; at Cannabinoid receptor 2 [5] it was 7.00.

What is called Emax is the size of the effect at its maximum, as opposed to the concentration needed. The pKi is the negative decadic logarithm of the Ki, by convention in mol/L. For orientation: pEC50 means the negative decadic logarithm of the EC50, by convention in mol/L.
